ChEMBL document CHEMBL2346522, “Rational design of apoptosis signal-regulating kinase 1 inhibitors: discovering novel structural scaffold” (Eur J Med Chem, 2013)

Experiments:
[1] = target: T1, Mitogen-activated protein kinase kinase kinase 5 (Homo sapiens, UniProt Q99683); test: Inhibition of human ASK1 using MBP as substrate incubated for 10 mins prior to ATP addition measured after 20 mins by liquid scintillation counting analysis
T1 sequence (Q99683 whole entry): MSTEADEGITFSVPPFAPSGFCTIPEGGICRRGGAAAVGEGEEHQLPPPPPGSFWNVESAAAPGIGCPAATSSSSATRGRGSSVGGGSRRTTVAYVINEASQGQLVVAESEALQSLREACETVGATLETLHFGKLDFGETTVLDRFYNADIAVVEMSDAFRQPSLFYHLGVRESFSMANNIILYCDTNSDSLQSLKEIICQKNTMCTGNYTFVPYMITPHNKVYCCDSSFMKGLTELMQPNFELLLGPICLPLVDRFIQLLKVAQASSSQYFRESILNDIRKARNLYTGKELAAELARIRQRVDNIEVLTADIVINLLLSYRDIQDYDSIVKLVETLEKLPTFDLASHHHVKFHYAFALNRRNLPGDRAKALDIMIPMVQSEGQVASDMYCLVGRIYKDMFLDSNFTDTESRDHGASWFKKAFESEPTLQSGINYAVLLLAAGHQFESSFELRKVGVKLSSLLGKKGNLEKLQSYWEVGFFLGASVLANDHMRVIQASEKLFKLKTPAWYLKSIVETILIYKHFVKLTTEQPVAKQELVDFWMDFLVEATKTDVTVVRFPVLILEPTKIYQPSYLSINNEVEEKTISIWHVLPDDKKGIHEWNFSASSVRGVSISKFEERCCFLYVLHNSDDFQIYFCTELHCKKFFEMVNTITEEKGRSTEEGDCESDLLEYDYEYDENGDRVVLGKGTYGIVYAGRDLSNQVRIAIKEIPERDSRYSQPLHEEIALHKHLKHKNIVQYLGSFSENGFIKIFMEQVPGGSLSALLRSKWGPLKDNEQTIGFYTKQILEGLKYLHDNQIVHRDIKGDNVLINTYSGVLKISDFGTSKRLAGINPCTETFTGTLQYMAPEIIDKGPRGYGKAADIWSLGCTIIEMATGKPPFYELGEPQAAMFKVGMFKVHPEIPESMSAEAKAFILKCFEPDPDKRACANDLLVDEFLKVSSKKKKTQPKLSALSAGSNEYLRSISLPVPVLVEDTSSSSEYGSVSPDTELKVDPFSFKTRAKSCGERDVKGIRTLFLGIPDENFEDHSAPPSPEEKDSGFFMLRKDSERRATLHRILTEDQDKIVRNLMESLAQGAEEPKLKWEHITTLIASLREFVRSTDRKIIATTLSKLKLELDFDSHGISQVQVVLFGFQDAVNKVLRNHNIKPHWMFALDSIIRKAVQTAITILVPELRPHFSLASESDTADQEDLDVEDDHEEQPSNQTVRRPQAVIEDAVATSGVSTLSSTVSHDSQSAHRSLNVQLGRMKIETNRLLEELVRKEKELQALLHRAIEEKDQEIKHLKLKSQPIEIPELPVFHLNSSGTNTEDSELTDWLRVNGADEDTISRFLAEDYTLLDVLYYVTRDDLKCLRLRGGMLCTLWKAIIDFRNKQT
In short: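 Inhibitor added from a DMSO stock is incubated with enzyme on ice for 10 min. The reaction is started with ATP plus MgCl₂ in MOPS pH 7.2, and labeled and unlabeled ATP are combined.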

[2] = target: T2, Aurora kinase A (Homo sapiens) (UniProt O14965); test: Inhibition of human Aurora A using Kemptide as substrate assessed as residual activity at 10 uM incubated for 10 mins prior to ATP addition measured after 20 mins by liquid scintillation counting analysis
T2 sequence (whole entry): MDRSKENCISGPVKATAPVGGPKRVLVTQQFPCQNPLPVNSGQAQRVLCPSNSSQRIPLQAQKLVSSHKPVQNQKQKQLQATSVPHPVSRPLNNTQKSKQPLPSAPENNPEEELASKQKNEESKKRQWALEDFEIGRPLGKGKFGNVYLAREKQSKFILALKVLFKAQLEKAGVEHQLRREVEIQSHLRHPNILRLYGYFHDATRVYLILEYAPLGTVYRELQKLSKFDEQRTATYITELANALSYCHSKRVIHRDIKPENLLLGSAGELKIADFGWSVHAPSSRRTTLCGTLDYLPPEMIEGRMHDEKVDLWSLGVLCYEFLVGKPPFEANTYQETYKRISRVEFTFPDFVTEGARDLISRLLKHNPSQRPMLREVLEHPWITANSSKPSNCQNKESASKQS

[3] = target: Fibroblast growth factor receptor 1 (Homo sapiens) (UniProt P11362); test: Inhibition of human FGFR1 using IGF-IRtide (12 to 527) as substrate assessed as residual activity at 10 uM incubated for 10 mins prior to ATP addition measured after 20 mins by liquid scintillation counting analysis
[4] = target: Angiopoietin-1 receptor (Homo sapiens) (UniProt Q02763); test: Inhibition of human Tie2 using TK substrate 2 as substrate assessed as residual activity at 10 uM incubated for 10 mins prior to ATP addition measured after 20 mins by liquid scintillation counting analysis
[5] = target: Casein kinase II (Homo sapiens) (UniProt P67870+P68400+P19784); test: Inhibition of human CK2 using RRRDDDSDDD as substrate assessed as residual activity at 10 uM incubated for 10 mins prior to ATP addition measured after 20 mins by liquid scintillation counting analysis; format: protein-complex assay
[6] = target: Hepatocyte growth factor receptor (Homo sapiens) (UniProt P08581); test: Inhibition of human HGFR using KKKSPGEYVNIEFG as substrate assessed as residual activity at 10 uM incubated for 10 mins prior to ATP addition measured after 20 mins by liquid scintillation counting analysis
[7] = target: Mitogen-activated protein kinase 10 (Homo sapiens) (UniProt P53779); test: Inhibition of human JNK3 using JNK3tide as substrate assessed as residual activity at 10 uM incubated for 10 mins prior to ATP addition measured after 20 mins by liquid scintillation counting analysis
[8] = target: T3, Mitogen-activated protein kinase kinase kinase 5 (Homo sapiens) (UniProt Q99683); test: Inhibition of human ASK1 using MBP as substrate assessed as residual activity at 10 uM incubated for 10 mins prior to ATP addition measured after 20 mins by liquid scintillation counting analysis
T3 sequence (whole entry): T1 sequence (Q99683 whole entry)

[9] = target: T1, Mitogen-activated protein kinase kinase kinase 5; test: Competitive inhibition of human ASK1 using MBP as substrate incubated for 10 mins prior to ATP addition measured after 20 mins by Lineweaver-Burk plot analysis
In short: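 ASK1 activity with MBP substrate and γ-³²P-ATP. Enzyme and substrate sit in MOPS pH 7.2 buffer (EGTA, EDTA, DTT, BSA, β-glycerophosphate). Inhibitor from a DMSO stock is pre-mixed with them on ice for 10 min. The reaction starts with ATP/MgCl₂. Substrate concentration curves are run at several inhibitor levels, in triplicate, and analysed by Lineweaver–Burk linearized plots.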

Sequence of Hepatocyte growth factor receptor (Homo sapiens) (P08581 whole entry): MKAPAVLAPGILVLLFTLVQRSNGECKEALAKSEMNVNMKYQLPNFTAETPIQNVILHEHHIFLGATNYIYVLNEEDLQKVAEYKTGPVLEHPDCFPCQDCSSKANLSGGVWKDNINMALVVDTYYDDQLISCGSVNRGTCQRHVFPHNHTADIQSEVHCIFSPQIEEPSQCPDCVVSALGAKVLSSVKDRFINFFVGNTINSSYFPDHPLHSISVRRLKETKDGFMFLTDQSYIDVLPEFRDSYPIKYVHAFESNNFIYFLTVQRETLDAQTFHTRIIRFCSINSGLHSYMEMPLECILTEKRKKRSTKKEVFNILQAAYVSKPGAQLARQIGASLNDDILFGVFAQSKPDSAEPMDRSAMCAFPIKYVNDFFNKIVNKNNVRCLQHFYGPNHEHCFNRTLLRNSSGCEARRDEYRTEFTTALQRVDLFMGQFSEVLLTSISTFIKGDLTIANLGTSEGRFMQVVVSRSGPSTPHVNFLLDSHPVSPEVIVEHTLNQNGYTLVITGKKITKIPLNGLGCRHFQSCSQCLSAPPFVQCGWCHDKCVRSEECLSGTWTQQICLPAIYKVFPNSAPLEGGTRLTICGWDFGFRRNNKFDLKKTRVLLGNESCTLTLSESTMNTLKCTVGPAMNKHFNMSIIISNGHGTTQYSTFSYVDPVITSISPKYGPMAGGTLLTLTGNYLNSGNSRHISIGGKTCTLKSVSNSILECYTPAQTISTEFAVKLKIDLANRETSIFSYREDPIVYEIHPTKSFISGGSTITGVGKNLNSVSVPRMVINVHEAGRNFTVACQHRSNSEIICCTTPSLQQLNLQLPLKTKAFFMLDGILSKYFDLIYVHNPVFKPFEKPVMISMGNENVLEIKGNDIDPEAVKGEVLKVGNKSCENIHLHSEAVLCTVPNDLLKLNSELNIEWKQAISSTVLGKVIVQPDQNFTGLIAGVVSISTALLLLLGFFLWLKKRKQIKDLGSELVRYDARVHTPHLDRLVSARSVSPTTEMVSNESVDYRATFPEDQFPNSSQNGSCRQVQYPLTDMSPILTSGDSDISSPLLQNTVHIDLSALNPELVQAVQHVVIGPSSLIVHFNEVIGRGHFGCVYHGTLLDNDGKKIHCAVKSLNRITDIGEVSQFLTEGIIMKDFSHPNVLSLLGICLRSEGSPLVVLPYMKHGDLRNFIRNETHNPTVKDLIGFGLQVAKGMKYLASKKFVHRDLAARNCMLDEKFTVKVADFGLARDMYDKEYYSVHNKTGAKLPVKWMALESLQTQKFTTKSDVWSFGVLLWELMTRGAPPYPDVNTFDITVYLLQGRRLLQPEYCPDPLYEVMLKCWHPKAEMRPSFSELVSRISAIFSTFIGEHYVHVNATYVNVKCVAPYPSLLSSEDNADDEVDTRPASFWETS
Sequence of Angiopoietin-1 receptor (Homo sapiens) (Q02763 whole entry): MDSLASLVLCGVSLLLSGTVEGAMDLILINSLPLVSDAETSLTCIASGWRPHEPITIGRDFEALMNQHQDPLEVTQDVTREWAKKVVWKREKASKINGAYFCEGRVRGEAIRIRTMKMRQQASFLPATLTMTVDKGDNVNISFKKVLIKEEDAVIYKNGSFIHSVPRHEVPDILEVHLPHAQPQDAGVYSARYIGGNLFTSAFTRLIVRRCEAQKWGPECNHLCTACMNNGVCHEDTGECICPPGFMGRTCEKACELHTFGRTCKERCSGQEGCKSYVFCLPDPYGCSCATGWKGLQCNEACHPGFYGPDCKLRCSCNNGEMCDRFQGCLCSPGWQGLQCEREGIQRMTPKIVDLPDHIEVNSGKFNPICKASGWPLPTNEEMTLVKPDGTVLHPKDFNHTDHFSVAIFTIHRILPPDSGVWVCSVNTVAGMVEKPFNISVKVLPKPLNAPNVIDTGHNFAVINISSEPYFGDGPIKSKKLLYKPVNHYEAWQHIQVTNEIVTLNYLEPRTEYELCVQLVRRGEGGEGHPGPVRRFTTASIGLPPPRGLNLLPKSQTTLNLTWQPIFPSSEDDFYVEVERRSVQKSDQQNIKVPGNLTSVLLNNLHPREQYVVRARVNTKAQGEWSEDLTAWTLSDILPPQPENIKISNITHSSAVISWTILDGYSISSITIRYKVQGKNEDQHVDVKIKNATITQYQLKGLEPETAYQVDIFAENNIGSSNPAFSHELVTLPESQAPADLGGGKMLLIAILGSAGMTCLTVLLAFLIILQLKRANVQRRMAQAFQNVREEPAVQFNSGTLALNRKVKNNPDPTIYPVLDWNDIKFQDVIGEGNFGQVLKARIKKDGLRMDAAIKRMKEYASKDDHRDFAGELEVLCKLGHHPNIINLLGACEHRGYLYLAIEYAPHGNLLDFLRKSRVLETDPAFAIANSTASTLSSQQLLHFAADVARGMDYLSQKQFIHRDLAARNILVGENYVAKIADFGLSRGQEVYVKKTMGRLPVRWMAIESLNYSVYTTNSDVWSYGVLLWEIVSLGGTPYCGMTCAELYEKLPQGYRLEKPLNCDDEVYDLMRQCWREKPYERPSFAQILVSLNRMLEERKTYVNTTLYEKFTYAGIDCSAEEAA
Sequence of Mitogen-activated protein kinase 10 (Homo sapiens) (P53779 whole entry): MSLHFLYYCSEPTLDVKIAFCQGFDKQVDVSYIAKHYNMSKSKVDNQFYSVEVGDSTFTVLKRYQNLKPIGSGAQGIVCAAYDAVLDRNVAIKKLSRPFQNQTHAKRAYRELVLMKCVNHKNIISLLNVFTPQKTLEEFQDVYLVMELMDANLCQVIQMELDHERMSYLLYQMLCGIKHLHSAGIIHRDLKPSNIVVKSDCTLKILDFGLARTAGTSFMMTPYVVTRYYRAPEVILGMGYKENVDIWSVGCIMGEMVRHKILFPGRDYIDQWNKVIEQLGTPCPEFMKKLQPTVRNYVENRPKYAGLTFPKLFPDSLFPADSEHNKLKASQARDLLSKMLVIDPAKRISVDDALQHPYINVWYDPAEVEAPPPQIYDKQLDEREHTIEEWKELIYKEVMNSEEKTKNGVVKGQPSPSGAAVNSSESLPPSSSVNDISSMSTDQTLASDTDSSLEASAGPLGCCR
Sequence of Fibroblast growth factor receptor 1 (Homo sapiens) (P11362 22-822 limits assumed): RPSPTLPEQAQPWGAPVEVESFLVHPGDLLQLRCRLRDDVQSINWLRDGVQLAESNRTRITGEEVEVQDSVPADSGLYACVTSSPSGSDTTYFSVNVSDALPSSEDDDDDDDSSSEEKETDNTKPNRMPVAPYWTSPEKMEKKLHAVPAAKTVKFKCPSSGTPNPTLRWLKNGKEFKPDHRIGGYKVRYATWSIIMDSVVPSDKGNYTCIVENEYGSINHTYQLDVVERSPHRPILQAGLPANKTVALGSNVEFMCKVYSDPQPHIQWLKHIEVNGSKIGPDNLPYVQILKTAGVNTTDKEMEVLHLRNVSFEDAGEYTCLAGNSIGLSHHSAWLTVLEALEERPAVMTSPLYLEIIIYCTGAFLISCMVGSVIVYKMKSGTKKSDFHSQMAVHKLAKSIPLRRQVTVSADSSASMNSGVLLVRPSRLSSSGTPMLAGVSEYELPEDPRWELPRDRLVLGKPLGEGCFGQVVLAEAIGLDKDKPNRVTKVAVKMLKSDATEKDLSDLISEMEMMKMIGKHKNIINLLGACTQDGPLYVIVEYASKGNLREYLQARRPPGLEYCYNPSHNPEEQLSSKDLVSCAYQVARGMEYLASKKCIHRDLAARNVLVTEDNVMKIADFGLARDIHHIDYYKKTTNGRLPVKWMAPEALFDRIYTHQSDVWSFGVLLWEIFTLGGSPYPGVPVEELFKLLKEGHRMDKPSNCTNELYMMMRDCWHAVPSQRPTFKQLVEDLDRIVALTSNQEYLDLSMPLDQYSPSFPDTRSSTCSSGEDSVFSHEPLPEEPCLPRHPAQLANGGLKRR

Row | SMILES | IC50 [1] [nM] | other results
1 | O=C(O)C(Cc1ccccc1)N1C(=O)/C(=C/c2ccncc2)SC1=S (configuration not stated) | > 33000 | 
2 | O=C1/C(=C/c2ccc(-c3ccc(Cl)c(Cl)c3)o2)SC(=S)N1c1ccc(F)cc1 | > 33000 | 
3 | O=C(O)CCCN1C(=O)/C(=C/c2ccc(-c3ccccc3Cl)o2)SC1=S | 300 | Activity [2]: 14%; Activity [3]: 16%; Activity [4]: 22%; Activity [5]: 15%; Activity [6]: 25%; Activity [7]: 41%; Activity [8]: 3.5%
4 | O=C(O)c1ccc(N2C(=O)/C(=C/c3cccnc3)SC2=S)cc1 | > 33000 | 
5 | O=C1NC(=S)S/C1=C\c1ccc(-c2ccccc2[N+](=O)[O-])o1 | > 33000 | 
6 | O=C1NC(=S)S/C1=C\c1cccc(Br)c1 | > 33000 | 
7 | O=C(O)CN1C(=O)/C(=C/c2ccco2)SC1=S | > 33000 | 
8 | O=C1/C(=C/c2ccco2)SC(=S)N1c1cccnc1 | > 33000 | 
9 | O=C(O)CCCCCN1C(=O)/C(=C/c2ccc(-c3cccc(C(F)(F)F)c3)o2)SC1=S | 500 | 
10 | O=C(O)CCCN1C(=O)/C(=C/c2ccc(-c3cccc(Cl)c3)o2)SC1=S | 350 | 
11 | O=C(O)CCN1C(=O)/C(=C/c2ccc(-c3ccccc3Cl)o2)SC1=S | 750 | 
12 | O=C(O)CN1C(=O)/C(=C/c2ccc(-c3ccccc3F)o2)SC1=S | 3000 | 
13 | O=C(O)CCCN1C(=O)/C(=C/c2ccc(-c3ccccc3F)o2)SC1=S | 3000 | 
14 | COC(=O)c1ccc(/C=C2\SC(=S)N(c3ccc(O)c(C(=O)O)c3)C2=O)cc1 | > 33000 | 
15 | O=C(O)CCCCCN1C(=O)/C(=C/c2ccc(-c3ccccc3Cl)o2)SC1=S | 500 | 
16 | O=C(O)CCCN1C(=O)/C(=C/c2ccc(-c3c(Cl)cccc3Cl)o2)SC1=S | 500 | 
17 | O=C1/C(=C/c2ccc(Cl)cc2Cl)SC(=S)N1Nc1ccccc1 | > 33000 | 
18 | COC(=O)CCCN1C(=O)/C(=C/c2ccc(-c3ccccc3F)o2)SC1=S | > 33000 | 
19 | O=C(O)CCN1C(=O)/C(=C/c2ccc(-c3ccccc3F)o2)SC1=S | 300 | Activity [2]: 39%; Activity [3]: 22%; Activity [4]: 44%; Activity [5]: 56%; Activity [6]: 32%; Activity [7]: 87%; Activity [8]: 2.5%
20 | O=C1/C(=C/c2ccc(-c3ccc(Br)cc3)o2)SC(=S)N1c1cccc(O)c1 | 2000 | 
21 | O=C(O)CN1C(=O)/C(=C/c2ccncc2)SC1=S | > 33000 | 
22 | O=C1NC(=S)S/C1=C\c1cccnc1 | > 33000 | 
23 | O=C(O)CCCN1C(=O)/C(=C/c2ccc(-c3cc(Cl)ccc3Cl)o2)SC1=S | 350 | 
24 | O=C(O)CN1C(=O)/C(=C/c2ccc(-c3ccccc3Cl)o2)SC1=S | 1250 | 

Now from value to compound, other results behind:

Row | IC50 [1] [nM] | SMILES | other results
25 | 500 | CCC(C(=O)O)N1C(=O)/C(=C/c2ccc(-c3cc(Cl)ccc3Cl)o2)SC1=S (configuration not stated) | 
26 | 500 | CCC(C(=O)O)N1C(=O)/C(=C/c2ccc(-c3ccc(Br)cc3)o2)SC1=S (configuration not stated) | 
27 | 1000 | O=C(O)CCN1C(=O)/C(=C/c2ccc(-c3cccc(Cl)c3)o2)SC1=S | 
28 | 200 | O=C(O)CCCN1C(=O)/C(=C/c2ccc(-c3ccc(Br)cc3)o2)SC1=S | Activity [2]: 100%; Activity [3]: 10%; Activity [4]: 28%; Activity [5]: 28%; Activity [6]: 51%; Activity [7]: 92%; Activity [8]: 3%
29 | > 33000 | COC(=O)CCCN1C(=O)/C(=C/c2ccc(-c3ccc(Br)cc3)o2)SC1=S | 
30 | 200 | O=C(O)CCCCCN1C(=O)/C(=C/c2ccc(-c3ccc(Br)cc3)o2)SC1=S | Activity [2]: 21%; Activity [3]: 5%; Activity [4]: 46%; Activity [5]: 34%; Activity [6]: 7%; Activity [7]: 65%; Activity [8]: 3%
31 | 650 | CC(C(=O)O)N1C(=O)/C(=C/c2ccc(-c3ccc(Cl)c(Cl)c3)o2)SC1=S (configuration not stated) | Ki [9]: 340 nM; Activity [2]: 14%; Activity [3]: 88%; Activity [4]: 29%; Activity [5]: 34%; Activity [6]: 65%; Activity [7]: 46%; Activity [8]: 3%
32 | 2800 | O=C(O)CC(C(=O)O)N1C(=O)/C(=C/c2ccc(-c3ccc(Br)cc3)o2)SC1=S (configuration not stated) | 
33 | 650 | O=C(O)CCN1C(=O)/C(=C/c2ccc(-c3ccc([N+](=O)[O-])cc3)o2)SC1=S | 
34 | 750 | CSCCC(C(=O)O)N1C(=O)/C(=C/c2ccc(-c3ccc(Cl)c(Cl)c3)o2)SC1=S (configuration not stated) | 
35 | 1800 | CCCC(C(=O)O)N1C(=O)/C(=C/c2ccc(-c3ccc([N+](=O)[O-])cc3)o2)SC1=S (configuration not stated) | 
36 | 3900 | CCCC(C(=O)O)N1C(=O)/C(=C/c2ccc(-c3ccc(Cl)c(Cl)c3)o2)SC1=S (configuration not stated) | 
37 | 1000 | O=C(O)CC(C(=O)O)N1C(=O)/C(=C/c2ccc(-c3c(Cl)cccc3Cl)o2)SC1=S (configuration not stated) | 
38 | 1800 | CCc1ccc(-c2ccc(/C=C3\SC(=S)N(C(CC(=O)O)C(=O)O)C3=O)o2)cc1 (configuration not stated) | 
39 | 800 | CCOC(=O)c1ccc(-c2ccc(/C=C3\SC(=S)N(C(CC(=O)O)C(C)=O)C3=O)o2)cc1 (configuration not stated) | 
40 | 500 | CCCC(C(=O)O)N1C(=O)/C(=C/c2ccc(-c3ccc(Br)cc3)o2)SC1=S (configuration not stated) | 
41 | 750 | CCC(C(=O)O)N1C(=O)/C(=C/c2ccc(-c3cccc(Cl)c3)o2)SC1=S (configuration not stated) | 
